One block for each compound: values may come before it. Calls of active or inactive are those of the source. The calls are words filed in the database; no cut-off is given here.
Legend:
KB [1] = assay: Antiproliferative activity against human KB cells
[2] = target: T1, Receptor tyrosine-protein kinase erbB-2 (Homo sapiens, UniProt P04626); assay: Inhibition of ErbB2 kinase
KB [3] = assay: Effect on growth of human KB cells
[4] = Lipophilicity, log D of the compound; type: physicochemical; conditions: octanol/water
[5] = Antiproliferative activity against BT474C cells; type: functional, cell-based; conditions: Homo sapiens
[6] = target: T1, Receptor tyrosine-protein kinase erbB-2; assay: Inhibition of Erb2 autophosphorylation by cellular clone 24 assay; type: functional
[7] = target: Epidermal growth factor receptor (Homo sapiens, UniProt P00533)
[8] = Bioavailability in Alderley Park rat at 2 mg/kg, iv and 5 mg/kg, po; type: ADME, organism-based; conditions: in vivo
Summary of the method: (§1)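 Pharmacokinetics after intravenous dosing at 2 mg/kg and oral dosing at 5 mg/kg in immunocompetent female Alderley Park mice and in female Alderley Park rats. Male Alderley Park beagles received 50 mg iv and 250 mg p.o.; dog figures are means. AUC is AUC0-24 taken from the oral dose.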

LoVo [9] = assay: Growth inhibition of LoVo cells xenografted in mouse at 50 mg/kg, po bid; type: functional, organism-based; parameters: dose 50 mg/kg; conditions: Homo sapiens
Summary of the method: (§2)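 LoVo xenografts in mice were dosed orally at 50 mg/kg b.i.d. Tumour growth and tumour phospho-EGFR were assessed.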

[10] = Plasma concentration in mouse at 50 mg/kg, po in presence of 1-aminobenzotriazole after 16 hrs; type: ADME, organism-based; parameters: dose 50 mg/kg, route oral
BT474C [11] = assay: Antitumor activity against human BT474C cells xenografted mouse at 50 mg/kg, po bid for 21 days; type: functional, organism-based; parameters: dose 50 mg/kg
[12] = Volume of distribution at steady state in Alderley Park rat at 2 mg/kg, iv and 5 mg/kg, po; type: ADME, organism-based; conditions: in vivo, read-out: Vdss; summary of the method: as §1
[13] = target: Proto-oncogene tyrosine-protein kinase Src (Homo sapiens, UniProt P12931); assay: Inhibition of Src
[14] = Plasma concentration in mouse at 50 mg/kg, po after 2 hrs; type: ADME, organism-based; parameters: dose 50 mg/kg, route oral
Summary of the method: (§3)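 Female mice were given a single oral dose of 50 mg/kg without ABT. Total plasma concentration was measured at 2, 4, 6, 16 and 24 h, and AUC was derived.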

Rattus norvegicus = assay: Inhibition of phospho-EGFR in LoVo cells xenografted rat at 300 mg/kg, po qd
[15] = Volume of distribution at steady state in Alderley Park mouse at 2 mg/kg, iv and 5 mg/kg, po; type: ADME, organism-based; conditions: in vivo, read-out: Vdss; summary of the method: as §1
Phospholipidosis = assay: In vivo phospholipidosis in rat after 14 days at 600 mg/kg dose q.d.; type: ADME, organism-based; parameters: dose 600 mg/kg; conditions: 336 h
Summary of the method: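 Rat toxicology study lasting 14 days with once-daily dosing at up to 600 mg/kg, examined for phospholipidosis.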

[16] = target: Vascular endothelial growth factor receptor 2 (Homo sapiens, UniProt P35968); assay: Inhibition of Kdr
[17] = AUC (0 to 24 hrs) in Alderley Park rat at 5 mg/kg, po; type: ADME, organism-based; parameters: time < 24 hr, dose 5 mg/kg, route oral; conditions: plasma; summary of the method: as §1
[18] = Plasma concentration in mouse at 50 mg/kg, po in presence of 1-aminobenzotriazole after 6 hrs; type: ADME, organism-based; parameters: dose 50 mg/kg, route oral
LoVo [19] = assay: Growth inhibition of LoVo cells xenografted in rat at 300 mg/kg, po qd; conditions: Homo sapiens
Canis familiaris [20] = assay: Bioavailability in Alderley Park Beagle dog at 50 mg/kg, iv and […], po; type: ADME, organism-based, Canis lupus familiaris; conditions: in vivo; summary of the method: as §1
Mus musculus [21] = assay: AUC (0 to 24 hrs) in Alderley Park mouse at 5 mg/kg, po; type: ADME, organism-based, Plasma; parameters: time < 24 hr, dose 5 mg/kg, route oral; conditions: in vivo; summary of the method: as §1
Mus musculus [22] = assay: Inhibition of erbB2 phosphorylation in human BT474C cells xenografted mouse at 50 mg/kg, po bid for 21 days; type: functional; conditions: 504 h
Mus musculus [23] = assay: AUC in mouse at 50 mg/kg, po; type: ADME, organism-based, Plasma; parameters: dose 50 mg/kg, route oral; conditions: in vivo; summary of the method: as §3
Canis familiaris [24] = assay: AUC (0 to 24 hrs) in Alderley Park Beagle dog at […], po; type: ADME, organism-based, Canis lupus familiaris, Plasma; parameters: time < 24 hr, route oral; conditions: in vivo; summary of the method: as §1
[25] = AUC in mouse at 50 mg/kg, po in presence of 1-aminobenzotriazole; type: ADME, organism-based; parameters: dose 50 mg/kg, route oral; conditions: plasma
[26] = Plasma concentration in mouse at 50 mg/kg, po in presence of 1-aminobenzotriazole after 2 hrs; type: ADME, organism-based; parameters: dose 50 mg/kg, route oral
Mus musculus [27] = assay: Bioavailability in Alderley Park mouse at 2 mg/kg, iv and 5 mg/kg, po; type: ADME, organism-based; conditions: in vivo; summary of the method: as §1
[28] = Plasma concentration in mouse at 50 mg/kg, po in presence of 1-aminobenzotriazole after 4 hrs; type: ADME, organism-based; parameters: dose 50 mg/kg, route oral
BT474C [29] = assay: Antitumor activity against human BT474C cells xenografted mouse at 50 mg/kg, po qd for 21 days; type: functional, organism-based; parameters: dose 50 mg/kg
[30] = Plasma concentration in mouse at 50 mg/kg, po in presence of 1-aminobenzotriazole after 24 hrs; type: ADME, organism-based; parameters: dose 50 mg/kg, route oral
Mus musculus [31] = assay: Inhibition of phospho-EGFR in LoVo cells xenografted mouse at 50 mg/kg, po bid; type: functional, organism-based; parameters: dose 50 mg/kg; summary of the method: as §2
[32] = Clearance in Alderley Park rat at 2 mg/kg, iv and 5 mg/kg, po; type: ADME, organism-based; conditions: in vivo; summary of the method: as §1
[33] = Volume of distribution at steady state in Alderley Park Beagle dog at 50 mg/kg, iv and […], po; type: ADME, organism-based, Canis lupus familiaris; conditions: in vivo, read-out: Vdss; summary of the method: as §1
Mus musculus [34] = assay: Inhibition of erbB2 phosphorylation in human BT474C cells xenografted mouse at 50 mg/kg, po

T1 sequence (P04626 whole entry): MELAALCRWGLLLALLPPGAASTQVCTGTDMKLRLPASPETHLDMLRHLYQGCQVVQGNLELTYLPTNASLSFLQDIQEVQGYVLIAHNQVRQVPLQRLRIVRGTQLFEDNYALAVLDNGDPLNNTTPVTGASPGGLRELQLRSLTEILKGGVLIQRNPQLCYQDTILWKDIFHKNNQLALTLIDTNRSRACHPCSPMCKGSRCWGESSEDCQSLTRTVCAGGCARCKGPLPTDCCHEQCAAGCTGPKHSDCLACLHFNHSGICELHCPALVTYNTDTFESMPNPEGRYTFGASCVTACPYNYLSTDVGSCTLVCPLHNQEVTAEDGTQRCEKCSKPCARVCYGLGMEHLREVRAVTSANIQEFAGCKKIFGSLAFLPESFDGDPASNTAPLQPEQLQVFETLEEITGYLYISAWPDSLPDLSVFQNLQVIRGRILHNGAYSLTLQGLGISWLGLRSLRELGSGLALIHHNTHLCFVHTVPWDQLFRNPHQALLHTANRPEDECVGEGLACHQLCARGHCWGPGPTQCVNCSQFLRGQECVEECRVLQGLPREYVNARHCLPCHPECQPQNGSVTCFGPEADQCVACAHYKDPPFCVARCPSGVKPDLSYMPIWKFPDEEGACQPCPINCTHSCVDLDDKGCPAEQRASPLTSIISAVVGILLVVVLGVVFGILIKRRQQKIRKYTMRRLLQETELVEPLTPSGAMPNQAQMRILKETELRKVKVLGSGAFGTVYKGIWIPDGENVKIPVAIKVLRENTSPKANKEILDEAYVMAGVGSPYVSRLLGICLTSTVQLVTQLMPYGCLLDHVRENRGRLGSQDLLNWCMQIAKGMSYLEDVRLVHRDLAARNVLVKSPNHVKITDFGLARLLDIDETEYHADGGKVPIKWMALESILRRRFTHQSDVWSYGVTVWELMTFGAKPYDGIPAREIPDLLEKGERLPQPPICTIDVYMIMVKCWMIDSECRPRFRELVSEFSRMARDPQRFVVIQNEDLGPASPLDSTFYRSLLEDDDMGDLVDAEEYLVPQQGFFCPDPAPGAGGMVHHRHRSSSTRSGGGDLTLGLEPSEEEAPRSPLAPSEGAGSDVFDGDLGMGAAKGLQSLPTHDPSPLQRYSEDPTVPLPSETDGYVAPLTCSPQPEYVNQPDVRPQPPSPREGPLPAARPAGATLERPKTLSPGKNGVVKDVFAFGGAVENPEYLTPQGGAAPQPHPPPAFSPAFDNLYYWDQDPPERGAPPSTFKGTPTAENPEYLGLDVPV
Epidermal growth factor receptor, sequence (P00533 whole entry): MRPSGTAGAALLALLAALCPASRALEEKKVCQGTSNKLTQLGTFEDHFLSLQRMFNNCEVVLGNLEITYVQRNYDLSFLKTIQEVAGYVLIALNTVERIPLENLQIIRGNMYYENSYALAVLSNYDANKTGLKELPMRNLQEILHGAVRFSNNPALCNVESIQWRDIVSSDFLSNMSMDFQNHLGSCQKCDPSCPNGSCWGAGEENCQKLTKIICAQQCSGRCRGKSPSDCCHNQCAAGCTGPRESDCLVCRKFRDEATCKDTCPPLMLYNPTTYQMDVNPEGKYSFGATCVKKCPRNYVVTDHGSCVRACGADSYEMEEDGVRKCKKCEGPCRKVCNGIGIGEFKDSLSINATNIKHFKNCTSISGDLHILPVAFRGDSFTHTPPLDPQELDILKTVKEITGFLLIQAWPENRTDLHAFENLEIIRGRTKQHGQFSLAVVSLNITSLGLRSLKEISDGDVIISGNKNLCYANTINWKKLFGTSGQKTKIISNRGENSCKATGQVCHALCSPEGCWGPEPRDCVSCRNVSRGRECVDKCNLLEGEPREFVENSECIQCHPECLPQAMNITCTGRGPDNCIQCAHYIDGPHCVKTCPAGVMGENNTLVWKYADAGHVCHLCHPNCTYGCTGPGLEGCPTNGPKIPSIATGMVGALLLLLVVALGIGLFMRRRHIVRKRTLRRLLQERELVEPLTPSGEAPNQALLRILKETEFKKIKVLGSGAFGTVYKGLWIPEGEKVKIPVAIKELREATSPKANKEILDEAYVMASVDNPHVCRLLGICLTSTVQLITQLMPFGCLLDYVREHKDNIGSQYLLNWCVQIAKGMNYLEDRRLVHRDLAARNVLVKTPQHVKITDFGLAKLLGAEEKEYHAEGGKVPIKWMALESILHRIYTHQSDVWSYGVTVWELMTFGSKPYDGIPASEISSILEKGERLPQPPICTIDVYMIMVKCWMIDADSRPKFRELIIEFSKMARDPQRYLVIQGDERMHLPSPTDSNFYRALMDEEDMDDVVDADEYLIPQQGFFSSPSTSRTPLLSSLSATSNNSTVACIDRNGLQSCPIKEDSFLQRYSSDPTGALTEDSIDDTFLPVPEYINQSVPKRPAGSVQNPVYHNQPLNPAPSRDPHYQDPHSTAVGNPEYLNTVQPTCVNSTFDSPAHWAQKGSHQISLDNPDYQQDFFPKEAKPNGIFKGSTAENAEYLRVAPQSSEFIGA
Proto-oncogene tyrosine-protein kinase Src, sequence (P12931 2-536 limits assumed): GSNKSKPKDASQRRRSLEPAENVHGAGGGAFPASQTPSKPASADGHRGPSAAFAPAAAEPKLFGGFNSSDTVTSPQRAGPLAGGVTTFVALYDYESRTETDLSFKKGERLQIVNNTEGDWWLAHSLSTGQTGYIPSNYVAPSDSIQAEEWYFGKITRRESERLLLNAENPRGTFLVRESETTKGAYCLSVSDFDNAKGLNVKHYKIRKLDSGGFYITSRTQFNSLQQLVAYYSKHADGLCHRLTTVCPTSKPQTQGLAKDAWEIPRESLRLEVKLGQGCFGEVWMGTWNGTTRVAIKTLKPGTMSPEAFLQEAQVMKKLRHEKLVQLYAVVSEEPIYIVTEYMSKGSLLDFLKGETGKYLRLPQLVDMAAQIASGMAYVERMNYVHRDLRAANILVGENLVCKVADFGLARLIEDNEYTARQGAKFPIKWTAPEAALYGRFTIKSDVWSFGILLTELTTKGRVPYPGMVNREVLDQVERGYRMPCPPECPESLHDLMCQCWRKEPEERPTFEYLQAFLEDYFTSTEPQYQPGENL
Vascular endothelial growth factor receptor 2, sequence (P35968 whole entry): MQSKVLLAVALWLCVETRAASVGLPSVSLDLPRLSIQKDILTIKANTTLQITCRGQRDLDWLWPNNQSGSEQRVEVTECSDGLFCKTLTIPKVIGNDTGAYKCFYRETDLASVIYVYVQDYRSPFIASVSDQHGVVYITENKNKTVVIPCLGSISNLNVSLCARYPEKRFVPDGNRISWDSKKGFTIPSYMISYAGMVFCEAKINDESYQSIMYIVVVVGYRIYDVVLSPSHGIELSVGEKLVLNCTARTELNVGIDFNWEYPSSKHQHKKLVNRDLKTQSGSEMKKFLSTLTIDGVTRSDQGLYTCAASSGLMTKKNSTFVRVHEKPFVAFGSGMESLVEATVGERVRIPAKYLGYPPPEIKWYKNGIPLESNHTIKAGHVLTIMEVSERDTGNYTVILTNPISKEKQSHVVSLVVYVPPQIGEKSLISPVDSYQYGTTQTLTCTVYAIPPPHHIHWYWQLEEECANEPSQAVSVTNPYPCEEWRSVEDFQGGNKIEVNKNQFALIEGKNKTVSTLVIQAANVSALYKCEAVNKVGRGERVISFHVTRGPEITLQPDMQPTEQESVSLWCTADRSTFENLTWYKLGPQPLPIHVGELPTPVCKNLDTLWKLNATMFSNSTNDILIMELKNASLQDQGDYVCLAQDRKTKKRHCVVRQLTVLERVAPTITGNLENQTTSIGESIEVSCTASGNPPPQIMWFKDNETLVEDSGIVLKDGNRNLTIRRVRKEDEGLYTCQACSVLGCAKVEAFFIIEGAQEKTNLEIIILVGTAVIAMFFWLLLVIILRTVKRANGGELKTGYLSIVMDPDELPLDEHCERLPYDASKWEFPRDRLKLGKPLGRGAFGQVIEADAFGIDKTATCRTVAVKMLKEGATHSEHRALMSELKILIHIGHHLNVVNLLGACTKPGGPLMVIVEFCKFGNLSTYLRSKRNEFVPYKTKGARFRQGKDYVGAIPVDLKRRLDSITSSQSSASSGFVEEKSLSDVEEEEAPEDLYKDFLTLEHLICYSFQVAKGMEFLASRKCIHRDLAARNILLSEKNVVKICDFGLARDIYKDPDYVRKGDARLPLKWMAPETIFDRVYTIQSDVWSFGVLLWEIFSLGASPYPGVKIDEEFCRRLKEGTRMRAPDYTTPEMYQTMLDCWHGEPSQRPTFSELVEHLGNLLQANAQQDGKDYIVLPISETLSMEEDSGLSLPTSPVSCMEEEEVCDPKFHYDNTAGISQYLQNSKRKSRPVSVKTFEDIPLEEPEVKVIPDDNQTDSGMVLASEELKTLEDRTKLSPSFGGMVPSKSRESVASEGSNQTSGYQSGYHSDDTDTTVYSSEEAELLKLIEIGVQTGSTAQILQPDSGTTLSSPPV

IC50 (KB [1]): 141 nM
IC50 [2]: < 2 nM
IC50 (KB [3]): 6940 nM
logD [4]: 3
IC50 [6]: 11 nM
IC50 [7]: 2 nM
Compound: C[C@H](CN(C)C(=O)CO)Oc1cccc2ncnc(Nc3ccc(OCc4ccccn4)c(Cl)c3)c12
IC50 [5]: 34 nM

IC50 [2]: 2 nM
logD [4]: 3
IC50 [6]: 259 nM
IC50 [7]: 327 nM
Compound: O=C(CO)N1CCC[C@H]1COc1cccc2ncnc(Nc3ccc(OCc4ccccn4)c(Cl)c3)c12

IC50 [2]: < 2 nM
logD [4]: 3
IC50 [6]: 11 nM
IC50 [7]: 3 nM
Compound: C[C@H](COc1cccc2ncnc(Nc3ccc(OCc4ccccn4)c(Cl)c3)c12)N(C)C(=O)CO

IC50 [2]: 19 nM
logD [4]: 3
IC50 [6]: 131 nM
IC50 [7]: 2580 nM
Compound: C[C@@H](COc1cccc2ncnc(Nc3ccc(OCc4ccccn4)c(Cl)c3)c12)N(C)C(=O)CO

IC50 (KB [1]): 621 nM
IC50 [2]: 4 nM
IC50 (KB [3]): 8140 nM
bioavailability [8]: 32%
concentration at 16 h [10]: 0.026 µM
Vd [12]: 0.9 L/kg
IC50 [13]: > 1000 nM
concentration at 2 h [14]: 0.35 µM
Vd [15]: 0.7 L/kg
IC50 [16]: > 1000 nM
AUC(0-t) at 24 h [17]: 5.5 µM·h
concentration at 6 h [18]: 6.3 µM
logD [4]: 3
F (Canis familiaris [20]): 51%
AUC (Mus musculus [21]): 0.02 µM·h
AUC (Mus musculus [23]): 0.89 µM·h
AUC (Canis familiaris [24]): 32 µM·h
AUC [25]: 99 µM·h
concentration at 2 h [26]: 16.5 µM
IC50 [6]: 43 nM
F (Mus musculus [27]): 4%
concentration at 4 h [28]: 13.8 µM
concentration at 24 h [30]: 0.007 µM
IC50 [7]: 35 nM
clearance [32]: 10 mL/min/kg
Vd [33]: 1 L/kg
Compound: CN(CCOc1cccc2ncnc(Nc3ccc(OCc4ccccn4)c(Cl)c3)c12)C(=O)CO
Activity (LoVo [9]): inactive
Activity (BT474C [11]): Active
Activity (Rattus norvegicus): inactive
Phospholipidosis (Phospholipidosis): Not Active
Activity (LoVo [19]): inactive
IC50 [5]: 130 nM
inhibition in vivo at 50 mg/kg (Mus musculus [22]): 70%
Activity (BT474C [29]): Active
Activity (Mus musculus [31]): inactive
inhibition in vivo at 50 mg/kg (Mus musculus [34]): 70%

IC50 [2]: 22 nM
logD [4]: 3
IC50 [6]: 291 nM
IC50 [7]: 191 nM
Compound: C[C@@H](CN(C)C(=O)CO)Oc1cccc2ncnc(Nc3ccc(OCc4ccccn4)c(Cl)c3)c12

IC50 [2]: < 2 nM
logD [4]: 3
IC50 [6]: 147 nM
IC50 [7]: 97 nM
Compound: O=C(CO)N1CCC[C@@H]1COc1cccc2ncnc(Nc3ccc(OCc4ccccn4)c(Cl)c3)c12

Source: ChEMBL document CHEMBL1140495, “Neutral 5-substituted 4-anilinoquinazolines as potent, orally active inhibitors of erbB2 receptor tyrosine kinase” (Bioorg Med Chem Lett, 2007)
